Reference: paper PMC4576993 (Leukemia, 2011)
“And” between values parts separate entries of the source, which are not always exact repeats. Equal values may be shown once. Read-outs that look alike come from different tables or passages of the source.

Columns and labels:
p53 = details: cited from earlier work
MV4-11 AML cell line = details: in vitro; cited from earlier work
[1] = assay type: in vivo, human
How it was run: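 Open-label 3+3-type escalation in cohorts of 3–6, starting at 18 mg/m2 weekly (days 1, 8, 15) or 9 mg/m2 twice weekly (days 1, 4, 8, 11), 28-day cycles, with modified Fibonacci increments. A cohort was expanded to 6 on any DLT. MTD was the level below that with ≥2/6 DLTs. DLT was assessed in cycle 1 through day 29. Toxicity was graded by NCI CTCAE v3.0. One 25% dose reduction was allowed, with supportive care permitted.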

[2] = test system: relapsed or refractory leukemia; assay: Clinical response; assay type: in vivo, human
How it was run: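 Dosing was a ~10 min IV infusion, either weekly (days 1, 8, 15; 18–90 mg/m2) or twice weekly (days 1, 4, 8, 11; 9–50 mg/m2), in 28-day cycles, up to 4(+2) cycles. Marrow aspirate or biopsy and peripheral blood were taken at each cycle end (~day 28). Response followed IWG criteria: MLFS was marrow blasts <5%; CR added no circulating blasts, no extramedullary disease, neutrophils >1×10^9/l and platelets ≥100×109/l; CRp was CR with incomplete platelet recovery.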

[3] = patients with solid tumors, up to 75 mg/m^2/28-day cycle; cited from earlier work
P-glycoprotein = details: cited from earlier work
bone marrow = details: at its MTD, normal mouse model; cited from earlier work
[4] = twice weekly (n = 31), Grade 1 or 2
[5] = twice weekly (n = 31), Grade ≥3
[6] = two patients with CR, weekly schedule

SMILES: CN[C@H]1CN(c2ccc3c(=O)c(C(=O)O)cn(-c4nccs4)c3n2)C[C@@H]1OC [vosaroxin, (+)-1,4-dihydro-7-(trans-3-methoxy-4-methylamino-1-pyrrolidinyl)-4-oxo-1-(2-thiazolyl)-1,8-naphthyridine-3-carboxylic acid]
- Dependence of activity on p53 (p53): independent of p53
- Half-maximal (50%) inhibitory concentration (IC50) (MV4-11 AML cell line): 0.0401 µg/mL
- IC90 (MV4-11 AML cell line): 1000 nM
- 30-day all-cause mortality rate ([1]; 73 treated patients): 11%
- Deaths within 30 days after the first dose ([1]; 73 treated patients): Eight
- Abdominal pain, % of patients ([1]; Total (n = 73), All grades): 22%
- Abdominal pain, No. of patients ([1]; Total (n = 73), All grades): 16
- Anorexia, No. of patients ([1]; Total (n = 73), All grades): 30
- Diarrhea, % of patients ([1]; Total (n = 73), All grades): 49%
- Diarrhea, No. of patients ([1]; Total (n = 73), All grades): 36
- Nausea, % of patients ([1]; Total (n = 73), All grades): 63%
- Nausea, No. of patients ([1]; Total (n = 73), All grades): 46
- Peripheral edema, % of patients ([1]; Total (n = 73), All grades): 34%
- Peripheral edema, No. of patients ([1]; Total (n = 73), All grades): 25
- Petechiae, % of patients ([1]; Total (n = 73), All grades): 21%
- Petechiae, No. of patients ([1]; Total (n = 73), All grades): 15
- Pleural effusion, % of patients ([1]; Total (n = 73), All grades): 22%
- Pleural effusion, No. of patients ([1]; Total (n = 73), All grades): 16
- Pyrexia, % of patients ([1]; Total (n = 73), All grades): 29%
- Pyrexia, No. of patients ([1]; Total (n = 73), All grades): 21
- Stomatitis, % of patients ([1]; Total (n = 73), All grades): 29%
- Stomatitis, No. of patients ([1]; Total (n = 73), All grades): 21
- Clinical manifestation of QTc prolongation, such as torsades de pointes ([1]; all treated patients): No clinical manifestation of QTc prolongation
- Stomatitis duration, range ([1]; cycle 1): 5 to 39 days
- Stomatitis median duration ([1]; cycle 1): 15 days
- Stomatitis median onset ([1]; cycle 1): 14 days
- Stomatitis onset, range ([1]; cycle 1): 3 to 20 days
- Patients experiencing stomatitis grade 1–2 ([1]; cycle 1, overall): 12%
- Patients experiencing stomatitis grade ≥3 ([1]; cycle 1, overall): 15%
- Patients experiencing stomatitis of any grade ([1]; cycle 1, overall): 27%
- Treatment-related hepatic or renal dysfunction ([1]; doses up to 90 mg/m^2 weekly and 50 mg/m^2 twice weekly): No grade 3 or greater treatment-related hepatic or renal dysfunction was reported
- Time of death after first dose, range ([1]; eight deaths within 30 days): 11 to 30 days
- Dose-limiting toxicity (DLT) ([1]; patients with advanced leukemia, both schedules): stomatitis
- Abdominal pain, % of patients [1, 4]: 10%
- Abdominal pain, No. of patients [1, 4]: 3
- Anorexia, % of patients [1, 4]: 39%
- Anorexia, No. of patients [1, 4]: 12
- Diarrhea, % of patients [1, 4]: 39%
- Diarrhea, No. of patients [1, 4]: 12
- Dyspnea, No. of patients [1, 4]: 10
- Fatigue, No. of patients [1, 4]: 14
- Febrile neutropenia, % of patients [1, 4]: 0%
- Febrile neutropenia, No. of patients [1, 4]: 0
- Infection (20 individual adverse event terms), No. of patients [1, 4]: 10
- Nausea, % of patients [1, 4]: 68%
- Nausea, No. of patients [1, 4]: 21
- Peripheral edema, % of patients [1, 4]: 29%
- Peripheral edema, No. of patients [1, 4]: 9
- Petechiae, % of patients [1, 4]: 19%
- Petechiae, No. of patients [1, 4]: 6
- Pleural effusion, % of patients [1, 4]: 16%
- Pleural effusion, No. of patients [1, 4]: 5
- Pyrexia, % of patients [1, 4]: 19%
- Pyrexia, No. of patients [1, 4]: 6
- Stomatitis, % of patients [1, 4]: 19%
- Stomatitis, No. of patients [1, 4]: 6
- Abdominal pain, % of patients [1, 5]: 3%
- Abdominal pain, No. of patients [1, 5]: 1
- Anorexia, % of patients [1, 5]: 0%
- Anorexia, No. of patients [1, 5]: 0
- Diarrhea, % of patients [1, 5]: 3%
- Diarrhea, No. of patients [1, 5]: 1
- Dyspnea, % of patients [1, 5]: 3%
- Dyspnea, No. of patients [1, 5]: 1
- Fatigue, % of patients [1, 5]: 0%
- Fatigue, No. of patients [1, 5]: 0
- Febrile neutropenia, No. of patients [1, 5]: 15
- Infection (20 individual adverse event terms), No. of patients [1, 5]: 11
- Nausea, % of patients [1, 5]: 3%
- Nausea, No. of patients [1, 5]: 1
- Peripheral edema, % of patients [1, 5]: 0%
- Peripheral edema, No. of patients [1, 5]: 0
- Petechiae, % of patients [1, 5]: 3%
- Petechiae, No. of patients [1, 5]: 1
- Pleural effusion, % of patients [1, 5]: 3%
- Pleural effusion, No. of patients [1, 5]: 1
- Pyrexia, No. of patients [1, 5]: 4
- Stomatitis, % of patients [1, 5]: 19%
- Stomatitis, No. of patients [1, 5]: 6
- Time to recovery of peripheral absolute neutrophil counts to >1×10^9/l [1, 6]: 50 days
- Time to recovery of platelets to ≥100×10^9/l [1, 6]: 28 days
- Abdominal pain, No. of patients ([1]; weekly (n = 42), Grade 1 or 2): 11
- Diarrhea, % of patients ([1]; weekly (n = 42), Grade 1 or 2): 52%
- Diarrhea, No. of patients ([1]; weekly (n = 42), Grade 1 or 2): 22
- Dyspnea, % of patients ([1]; weekly (n = 42), Grade 1 or 2): 31%
- Fatigue, No. of patients ([1]; weekly (n = 42), Grade 1 or 2): 19
- Febrile neutropenia, % of patients ([1]; weekly (n = 42), Grade 1 or 2): 0%
- Febrile neutropenia, No. of patients ([1]; weekly (n = 42), Grade 1 or 2): 0
- Infection (20 individual adverse event terms), % of patients ([1]; weekly (n = 42), Grade 1 or 2): 12%
- Infection (20 individual adverse event terms), No. of patients ([1]; weekly (n = 42), Grade 1 or 2): 5
- Nausea, % of patients ([1]; weekly (n = 42), Grade 1 or 2): 57%
- Nausea, No. of patients ([1]; weekly (n = 42), Grade 1 or 2): 24
- Peripheral edema, % of patients ([1]; weekly (n = 42), Grade 1 or 2): 36%
- Peripheral edema, No. of patients ([1]; weekly (n = 42), Grade 1 or 2): 15
- Petechiae, % of patients ([1]; weekly (n = 42), Grade 1 or 2): 19%
- Petechiae, No. of patients ([1]; weekly (n = 42), Grade 1 or 2): 8
- Pleural effusion, % of patients ([1]; weekly (n = 42), Grade 1 or 2): 21%
- Pleural effusion, No. of patients ([1]; weekly (n = 42), Grade 1 or 2): 9
- Pyrexia, No. of patients ([1]; weekly (n = 42), Grade 1 or 2): 10
- Stomatitis, % of patients ([1]; weekly (n = 42), Grade 1 or 2): 10%
- Stomatitis, No. of patients ([1]; weekly (n = 42), Grade 1 or 2): 4
- Abdominal pain, % of patients ([1]; weekly (n = 42), Grade ≥3): 2%
- Abdominal pain, No. of patients ([1]; weekly (n = 42), Grade ≥3): 1
- Anorexia, % of patients ([1]; weekly (n = 42), Grade ≥3): 2%
- Anorexia, No. of patients ([1]; weekly (n = 42), Grade ≥3): 1
- Diarrhea, % of patients ([1]; weekly (n = 42), Grade ≥3): 2%
- Diarrhea, No. of patients ([1]; weekly (n = 42), Grade ≥3): 1
- Dyspnea, % of patients ([1]; weekly (n = 42), Grade ≥3): 0%
- Dyspnea, No. of patients ([1]; weekly (n = 42), Grade ≥3): 0
- Fatigue, % of patients ([1]; weekly (n = 42), Grade ≥3): 2%
- Fatigue, No. of patients ([1]; weekly (n = 42), Grade ≥3): 1
- Febrile neutropenia, No. of patients ([1]; weekly (n = 42), Grade ≥3): 28
- Infection (20 individual adverse event terms), No. of patients ([1]; weekly (n = 42), Grade ≥3): 22
- Nausea, % of patients ([1]; weekly (n = 42), Grade ≥3): 0%
- Nausea, No. of patients ([1]; weekly (n = 42), Grade ≥3): 0
- Peripheral edema, % of patients ([1]; weekly (n = 42), Grade ≥3): 2%
- Peripheral edema, No. of patients ([1]; weekly (n = 42), Grade ≥3): 1
- Petechiae, % of patients ([1]; weekly (n = 42), Grade ≥3): 0%
- Petechiae, No. of patients ([1]; weekly (n = 42), Grade ≥3): 0
- Pleural effusion, % of patients ([1]; weekly (n = 42), Grade ≥3): 2%
- Pleural effusion, No. of patients ([1]; weekly (n = 42), Grade ≥3): 1
- Pyrexia, % of patients ([1]; weekly (n = 42), Grade ≥3): 2%
- Pyrexia, No. of patients ([1]; weekly (n = 42), Grade ≥3): 1
- Stomatitis, % of patients ([1]; weekly (n = 42), Grade ≥3): 12%
- Stomatitis, No. of patients ([1]; weekly (n = 42), Grade ≥3): 5
- Patients with grade 3 stomatitis as DLT ([1]; weekly schedule): five
- Median time to morphologic leukemia-free state after first dose ([2]; 16 patients): 32.5 days
- Time to morphologic leukemia-free state after first dose, range ([2]; 16 patients): 21–51 days
- Patients with response of CR or CRp ([2]; 73 treated patients, both schedules): Five
- Additional patients with morphologic leukemia-free state (beyond CR/CRp) ([2]; both schedules): 11 patients
- Duration of CR/CRp responses, range ([2]; five responding patients): 1.7–19.2 months
- Median duration of CR/CRp responses ([2]; five responding patients): 3.1 months
- Patients achieving morphologic leukemia-free state ([2]; once weekly with ≥50 mg/m^2): 12 patients
- Patients achieving morphologic leukemia-free state ([2]; twice weekly with ≥30 mg/m^2): 4 patients
- Time plasma concentration >1 μmol/l in the other two patients with CR or CRp ([2]; weekly time above threshold): 10 h and 16 h
- Primary DLT [3]: myelosuppression
- Substrate for P-glycoprotein (P-glycoprotein): not a substrate for P-glycoprotein
- Bone marrow ablation compared with cytarabine (bone marrow): ablated bone marrow more potently than cytarabine
